Measurements gathered from unrelated publications.
Lines come from different studies, so protocols differ.
RET: Proto-oncogene tyrosine-protein kinase receptor Ret (RET, Homo sapiens, UniProt P07949)
RET V804L: Proto-oncogene tyrosine-protein kinase receptor Ret (RET, Homo sapiens, UniProt P07949, V804L)
RET M918T: Proto-oncogene tyrosine-protein kinase receptor Ret (RET, Homo sapiens, UniProt P07949, M918T)
RET V804M: Proto-oncogene tyrosine-protein kinase receptor Ret (RET, Homo sapiens, UniProt P07949, V804M)

With `COc1cnc(Nc2cccc(S(N)(=O)=O)c2)nc1N1CCN(c2ccccc2)C(=O)C1` the remaining binding was 90% (RET; binding, competition with immobilised ligand; 1 µM).
With `CCc1ccccc1C(=O)Nc1n[nH]c2c(C)c(F)c(C3C(C#N)=C(C)N(C)C(C)=C3C#N)cc12` the remaining binding was 25% (RET V804L; cell-free assay, competition with immobilised ligand; 1 µM).
With `O=C(c1ccc(Nc2ncc(Cl)c(-c3cc4ccccc4s3)n2)cc1)N1CCC(N2CCCC2)CC1` the remaining binding was 13% (RET M918T; binding, competition with immobilised ligand; 1 µM).
For `O=C(Nc1c[nH]nc1C(=O)NC1CCNCC1)c1cc(F)cc(F)c1`, the remaining binding was 100% (RET; binding, competition with immobilised ligand; 1 µM).
`Nc1ncc2c(n1)-c1c([nH]c3ccc(C#CC4CC4)cc13)CCCC2` has a remaining binding of 100% (RET V804M; binding, competition with immobilised ligand; 1 µM).
With `C[C@@H]1CN(c2ccc3ncc(-c4ccc5[nH]nc(C6CC6)c5c4)n3n2)C[C@H](C)O1` the remaining binding was 88% (RET; binding, competition with immobilised ligand; 50 nM).
With `c1cncc(-c2cccc(Nc3nccc(NC4CCCCC4)n3)c2)c1` the remaining binding was 2.1% (RET M918T; binding, competition with immobilised ligand; 10 µM).
With `Cc1nc(Cc2cccc(C(F)(F)F)c2)sc1-c1ccc(C(N)=O)nc1` the remaining binding was 86% (RET V804L; cell-free assay, competition with immobilised ligand; 1 µM).
With `O=C(NCC1CCOCC1)c1n[nH]cc1NC(=O)c1c(F)cccc1F` the remaining binding was 90% (RET V804M; binding, competition with immobilised ligand; 1 µM).
`O=C(c1ccc(Nc2ncc(Cl)c(-c3ccc(Cl)s3)n2)cc1)N1CCC(N2CCCC2)CC1` gave a remaining binding of 8.4% (RET M918T; binding, competition with immobilised ligand; 1 µM).
`CN(C(=O)c1ccccc1)c1cc(N(C)c2ccc3c(c2)CCc2ccc(C(=O)NCCN4CCOCC4)cc2C3=O)ccc1F` gave a remaining binding of 95% (RET; cell-free assay, competition with immobilised ligand; 1 µM).
`O=C(c1ccc(Nc2nccc(-c3cc4ccccc4s3)n2)cc1)N1CCC(N2CCCC2)CC1` has a remaining binding of 83% (RET M918T; binding, competition with immobilised ligand; 1 µM).
With `CNC(=O)[C@@H]1CC[C@@H](n2c(-c3ccc4cnccc4c3)nc3ccc(C(=O)NCc4cccc(C(N)=O)c4)cc32)C1` the remaining binding was 94% (RET V804L; binding, competition with immobilised ligand; 1 µM).
`CCN1CCN(Cc2ccc(C(=O)Nc3ccc(C)c(Oc4ccc5c(c4)CC(=O)N5)c3)cc2C(F)(F)F)CC1` has a remaining binding of 14% (RET; binding, competition with immobilised ligand; 1 µM).
The remaining binding of `CC1CCCN1c1nccc(-c2cnn3ncccc23)n1` (centres unmarked) is reported as 100% (RET; binding; 1 µM).
With `O=C(N[C@H]1CCCCC/C=C\C2C[C@@]2(C(=O)O)NC(=O)[C@@H]2C[C@@H](Oc3ccncc3)CN2C1=O)OC1CCCC1` (some centres unmarked) the remaining binding was 94% (RET; binding, competition with immobilised ligand; 1 µM).
With `F[C@@H]1CCN(c2nccc(-c3cnn4ncccc34)n2)C1` the remaining binding was 100% (RET M918T; binding; 1 µM).
The remaining binding of `CO[C@@H](C)c1c(Nc2ccc([C@@H](N(C)C(=O)C3CCS(=O)(=O)CC3)C(F)(F)F)cc2)cnc2cc(Cl)nn12` is reported as 91% (RET; cell-free assay, competition with immobilised ligand; 1 µM).
`C[C@@H]1CCN(c2nccc(-c3cnn4ncccc34)n2)C1` has a remaining binding of 100% (RET V804L; binding; 1 µM).
For `CC(C)CC(=O)N1CCc2nc(-c3ccc(Br)cc3)nc(N(C)Cc3ccccc3)c2C1`, the remaining binding was 82% (RET V804M; cell-free assay, competition with immobilised ligand; 0.1 µM).
The remaining binding of `CN1CCN(c2ccc(Nc3nccc(-c4ccccc4)n3)cc2C(F)(F)F)CC1` is reported as 48% (RET V804M; binding; 10 µM).
`O=C(NCCCN1CCOCC1)c1ccc(Nc2nccc(-c3cc4ccccc4s3)n2)cc1` gave a remaining binding of 55% (RET; binding, competition with immobilised ligand; 1 µM).
For `COc1ncc2cc3ccccc3nc2c1C#N`, the remaining binding was 98% (RET V804M; cell-free assay, competition with immobilised ligand; 5 µM).
The remaining binding of `Cc1cc(-n2nc(Cc3cc(F)cc(C(F)(F)F)c3)nc2C)ccc1C(N)=O` is reported as 96% (RET; cell-free assay, competition with immobilised ligand; 1 µM).
The remaining binding of `COc1cnc(Nc2cccc(S(N)(=O)=O)c2)nc1N1CCN(c2ccccc2)CC1` is reported as 64% (RET; binding, competition with immobilised ligand; 1 µM).
With `Cc1cnc(Nc2ccc(C(=O)N3CCC(N4CCCC4)CC3)cc2)nc1-c1cc2ccccc2s1` the remaining binding was 11% (RET V804L; binding, competition with immobilised ligand; 1 µM).
The remaining binding of `CN1CCN(c2ccc(Nc3nccc(-c4cccc([N+](=O)[O-])c4)n3)cc2C(F)(F)F)CC1` is reported as 41% (RET V804L; binding; 10 µM).
For `CN(C)c1nccc(-c2cnc3ncccn23)n1`, the remaining binding was 93% (RET V804M; binding; 1 µM).
For `C=CC(=O)N1CCC(C(=O)NCC(=O)N2CCN(c3nc(-c4cnc(N)nc4C(F)F)nc(N4CCOCC4)n3)CC2)CC1`, the remaining binding was 94% (RET; binding, competition with immobilised ligand; 1 µM).
With `CN(c1nccc(-c2cnn3ncccc23)n1)C1CC1` the remaining binding was 100% (RET V804L; binding; 1 µM).
For `O=C(NCCCN1CCOCC1)c1ccc(Nc2ncc(Cl)c(-c3ccc(Cl)s3)n2)cc1`, the remaining binding was 15% (RET V804M; binding, competition with immobilised ligand; 1 µM).
The remaining binding of `CN(C)c1nccc(-c2cnn3ncccc23)n1` is reported as 100% (RET V804M; binding; 1 µM).
For `Cc1nccc(COC(=O)N2C[C@@H]3[C@@H](CNC(=O)c4ccc5[nH]nnc5c4)[C@@H]3C2)n1`, the remaining binding was 100% (RET M918T; cell-free assay, competition with immobilised ligand; 1 µM).
For `N[C@@H]1CCN(c2nccc(-c3cnn4ncccc34)n2)C1`, the remaining binding was 99% (RET V804M; binding; 1 µM).
With `C[C@@H](c1ccc(-n2cnc3c(N)ncnc32)cc1)N1CCc2nn(C)c(Cc3ccccc3)c2C1=O` the remaining binding was 99% (RET V804L; binding, competition with immobilised ligand; 0.1 µM).
